Source: ChEMBL document CHEMBL1134666, “Design, synthesis, and biological evaluation of novel nucleoside and nucleotide analogues as agents against DNA viruses and/or retroviruses” (J Med Chem, 2001)
Values belong to the compound of their own block, whether it stands above or below them.

Experiments:
[1] = test system: Thymidine kinase (Herpes simplex virus 1); test: Maximum velocity constant of the rate of phosphorylation was determined against HSV thymidine kinase
[2] = Michaelis rate constant is determined by the Lineweaver and Burk method against PRPP synthetase
How it was run: (§1)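 PRPP synthetase (0.04 unit) in 10.0 mM potassium phosphate pH 8.0 with 5.0 mM MgCl2, 2.5 mM PRPP and substrate. Reaction linear; stopped with MeOH after 4 h. Diphosphate products quantified by anion-exchange HPLC.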

[3] = Maximum velocity constant of the rate of phosphorylation was determined against PRPP synthetase
How it was run: as §1

[4] = Maximum velocity constant of the rate of phosphorylation was determined against PRPP synthetase
[5] = target: T1, Adenosine deaminase (Bos taurus) (UniProt P56658); test: Maximum velocity constant of the rate of deamination was determined against adenosine deaminase
T1 sequence (whole entry): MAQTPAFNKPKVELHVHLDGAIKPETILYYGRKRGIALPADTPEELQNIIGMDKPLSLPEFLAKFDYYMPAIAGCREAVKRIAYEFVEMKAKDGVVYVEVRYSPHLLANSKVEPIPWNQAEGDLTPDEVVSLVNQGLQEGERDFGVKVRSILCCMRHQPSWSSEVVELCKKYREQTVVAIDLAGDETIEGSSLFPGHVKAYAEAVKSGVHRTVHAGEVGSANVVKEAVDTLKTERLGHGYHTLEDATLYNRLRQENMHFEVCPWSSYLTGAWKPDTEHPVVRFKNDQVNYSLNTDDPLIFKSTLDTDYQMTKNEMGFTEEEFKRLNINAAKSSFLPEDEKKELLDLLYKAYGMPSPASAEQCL
How it was run: (§2)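 Calf mucosal adenosine deaminase in buffer solution. Reaction velocity measured as µmol/min per mg enzyme across substrate concentrations.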

[6] = test system: Vero; test: Michaelis rate constant is determined by the Lineweaver and Burk method against Vero cell thymidine kinase; format: functional, cell-based; details: Chlorocebus sabaeus
[7] = target: T1, Adenosine deaminase (Bos taurus); test: Maximum velocity constant against adenosine deaminase
How it was run: as §2

[8] = test system: Thymidine kinase (Herpes simplex virus 1); test: Maximum velocity constant of the rate of phosphorylation was determined in the presence of HSV thymidine kinase

Relative Vmax [1]: 28
SMILES: Nc1nc(O)c2c(ncn2COCCO)n1

Km [2]: 240 µM
Relative Vmax [3]: 14
SMILES: Nc1ncnc2c1ncn2[C@@H]1O[C@H](COP(=O)(O)O)[C@@H](O)[C@H]1O

SMILES: Nc1ncnc2ncn(CCOCP(=O)(O)O)c12
Relative Vmax [4]: 0.013

SMILES: Nc1ncnc2ncn(COCCO)c12
Relative Vmax [5]: 1.5
Km [6]: > 3 µM

Relative Vmax [5]: 1
SMILES: Nc1ncnc2c1ncn2[C@@H]1O[C@H](CO)[C@@H](O)[C@@H]1O
Km [6]: 2.2 µM

Relative Vmax [7]: 1.5
Relative Vmax [8]: < 3
SMILES: Nc1ncnc2c1ncn2COCCO
Km [6]: > 3 µM
